Test results reported in ChEMBL document CHEMBL3297742, “Tetrahydronaphthyridine and dihydronaphthyridinone ethers as positive allosteric modulators of the metabotropic glutamate receptor 5 (mGlu₅)” (J Med Chem, 2014).

Experiments:
[1] = biological target: Metabotropic glutamate receptor 5 (Rattus norvegicus) (UniProt P31424); assay: Positive allosteric modulator activity at rat mGlu5 receptor expressed in HEK293 cells assessed as potentiation of glutamate-induced calcium mobilization at 30 uM by fluorescence assay relative to glutamate; type: functional, cell-based
Metabotropic glutamate receptor 5 (Rattus norvegicus), sequence (P31424 21-1203 limits assumed): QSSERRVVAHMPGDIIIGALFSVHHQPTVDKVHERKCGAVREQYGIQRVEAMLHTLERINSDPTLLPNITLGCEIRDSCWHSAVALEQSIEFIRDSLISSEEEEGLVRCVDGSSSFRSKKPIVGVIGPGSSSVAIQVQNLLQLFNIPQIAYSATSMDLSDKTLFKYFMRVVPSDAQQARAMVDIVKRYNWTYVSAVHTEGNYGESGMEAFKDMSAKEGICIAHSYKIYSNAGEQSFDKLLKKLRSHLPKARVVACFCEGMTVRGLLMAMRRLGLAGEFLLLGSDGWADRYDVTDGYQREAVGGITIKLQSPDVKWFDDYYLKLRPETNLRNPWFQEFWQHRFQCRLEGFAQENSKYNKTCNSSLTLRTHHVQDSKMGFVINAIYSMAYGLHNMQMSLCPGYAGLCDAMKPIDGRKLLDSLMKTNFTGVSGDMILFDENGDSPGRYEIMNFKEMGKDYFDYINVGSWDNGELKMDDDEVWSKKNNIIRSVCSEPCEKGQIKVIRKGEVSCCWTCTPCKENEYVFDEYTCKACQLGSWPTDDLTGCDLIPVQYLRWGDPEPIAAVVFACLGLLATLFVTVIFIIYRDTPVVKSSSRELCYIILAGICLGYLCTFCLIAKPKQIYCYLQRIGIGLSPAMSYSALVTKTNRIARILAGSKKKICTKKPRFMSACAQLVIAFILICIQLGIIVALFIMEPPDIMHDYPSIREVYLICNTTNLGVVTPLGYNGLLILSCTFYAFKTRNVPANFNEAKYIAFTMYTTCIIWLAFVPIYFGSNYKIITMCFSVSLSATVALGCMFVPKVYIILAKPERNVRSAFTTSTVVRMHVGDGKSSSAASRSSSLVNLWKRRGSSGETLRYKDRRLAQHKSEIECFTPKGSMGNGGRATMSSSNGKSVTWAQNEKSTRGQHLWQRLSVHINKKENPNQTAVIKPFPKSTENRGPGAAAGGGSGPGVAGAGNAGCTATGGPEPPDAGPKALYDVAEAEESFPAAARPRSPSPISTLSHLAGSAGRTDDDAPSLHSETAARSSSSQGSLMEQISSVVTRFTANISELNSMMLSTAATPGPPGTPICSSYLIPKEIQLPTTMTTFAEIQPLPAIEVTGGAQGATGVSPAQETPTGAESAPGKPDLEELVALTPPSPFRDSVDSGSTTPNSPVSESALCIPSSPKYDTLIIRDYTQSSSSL
Outline: (§1)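 HEK293 cells stably expressing rat mGlu5, 15000 cells/well, grown overnight, loaded with 1 µM Fluo-4AM for 50 min at 37 °C in HBSS/20 mM HEPES/2.5 mM probenecid pH 7.4. Compound added, then an EC20 of glutamate 140 s later and an EC80 90–120 s after that. Fluorescence over basal normalized to maximal glutamate response (100 µM glutamate); compound at up to 30 µM; ≥3 independent determinations.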

[2] = biological target: T1, Metabotropic glutamate receptor 5 (Rattus norvegicus, UniProt P31424); assay: Positive allosteric modulator activity at rat mGlu5 receptor expressed in HEK293 cells assessed as potentiation of glutamate-induced calcium mobilization by fluorescence assay; type: functional, cell-based; outline: as §1
T1 sequence (P31424 whole entry): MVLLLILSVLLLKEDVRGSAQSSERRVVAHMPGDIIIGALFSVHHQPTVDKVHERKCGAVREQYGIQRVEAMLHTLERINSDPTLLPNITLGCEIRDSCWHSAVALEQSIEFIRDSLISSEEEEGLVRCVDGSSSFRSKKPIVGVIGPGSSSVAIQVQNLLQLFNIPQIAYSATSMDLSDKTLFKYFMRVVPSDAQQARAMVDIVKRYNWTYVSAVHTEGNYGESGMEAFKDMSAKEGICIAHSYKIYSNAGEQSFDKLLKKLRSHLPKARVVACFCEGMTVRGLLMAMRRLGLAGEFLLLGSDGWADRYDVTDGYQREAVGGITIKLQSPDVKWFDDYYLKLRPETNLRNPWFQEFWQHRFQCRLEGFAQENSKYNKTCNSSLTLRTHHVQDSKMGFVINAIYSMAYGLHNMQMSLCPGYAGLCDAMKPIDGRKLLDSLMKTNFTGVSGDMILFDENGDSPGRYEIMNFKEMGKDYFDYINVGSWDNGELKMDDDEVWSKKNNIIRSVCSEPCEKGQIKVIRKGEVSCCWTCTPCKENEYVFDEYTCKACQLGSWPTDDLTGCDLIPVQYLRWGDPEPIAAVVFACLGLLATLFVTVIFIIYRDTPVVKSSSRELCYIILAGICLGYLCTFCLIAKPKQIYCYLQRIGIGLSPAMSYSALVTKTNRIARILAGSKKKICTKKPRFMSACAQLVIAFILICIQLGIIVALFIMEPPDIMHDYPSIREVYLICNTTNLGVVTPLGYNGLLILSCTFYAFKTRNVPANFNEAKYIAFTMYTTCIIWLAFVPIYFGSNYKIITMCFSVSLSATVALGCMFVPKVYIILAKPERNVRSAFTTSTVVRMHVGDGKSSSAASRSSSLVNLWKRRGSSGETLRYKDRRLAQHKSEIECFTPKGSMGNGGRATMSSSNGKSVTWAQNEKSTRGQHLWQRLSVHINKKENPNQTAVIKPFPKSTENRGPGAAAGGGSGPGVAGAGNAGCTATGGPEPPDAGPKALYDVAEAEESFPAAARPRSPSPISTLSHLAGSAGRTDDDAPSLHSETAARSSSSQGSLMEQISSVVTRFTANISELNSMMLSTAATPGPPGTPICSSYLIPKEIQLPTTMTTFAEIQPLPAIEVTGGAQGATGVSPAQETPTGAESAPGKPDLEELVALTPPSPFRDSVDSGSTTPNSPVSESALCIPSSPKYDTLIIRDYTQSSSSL

Plasma [3] = assay: Fraction unbound in human plasma; type: ADME, cell-free
[4] = (§2) Fraction unbound in rat plasma; type: ADME, cell-free
[5] = biological target: T1, Metabotropic glutamate receptor 5; assay: Partial antagonist activity at rat mGlu5 receptor expressed in HEK293 cells; type: cell-based
[6] = biological target: Metabotropic glutamate receptor 5 (Rattus norvegicus) (UniProt P31424); assay: Partial antagonist activity at rat mGlu5 receptor expressed in HEK293 cells relative to glutamate; type: cell-based
Plasma [7] = assay: as §2; type: ADME, cell-free
[8] = biological target: Metabotropic glutamate receptor 3 (Rattus norvegicus) (UniProt P31422); assay: Negative allosteric modulator activity at rat mGlu3 receptor expressed in HEK293 cells assessed as negative cooperativity fold shift of glutamate concentration response curve for GIRK channel-mediated thallium flux at 10 uM treated 140s prior to glutamate challenge by fluorescence analysis; type: cell-based
Metabotropic glutamate receptor 3 (Rattus norvegicus), sequence (P31422 23-879 limits assumed): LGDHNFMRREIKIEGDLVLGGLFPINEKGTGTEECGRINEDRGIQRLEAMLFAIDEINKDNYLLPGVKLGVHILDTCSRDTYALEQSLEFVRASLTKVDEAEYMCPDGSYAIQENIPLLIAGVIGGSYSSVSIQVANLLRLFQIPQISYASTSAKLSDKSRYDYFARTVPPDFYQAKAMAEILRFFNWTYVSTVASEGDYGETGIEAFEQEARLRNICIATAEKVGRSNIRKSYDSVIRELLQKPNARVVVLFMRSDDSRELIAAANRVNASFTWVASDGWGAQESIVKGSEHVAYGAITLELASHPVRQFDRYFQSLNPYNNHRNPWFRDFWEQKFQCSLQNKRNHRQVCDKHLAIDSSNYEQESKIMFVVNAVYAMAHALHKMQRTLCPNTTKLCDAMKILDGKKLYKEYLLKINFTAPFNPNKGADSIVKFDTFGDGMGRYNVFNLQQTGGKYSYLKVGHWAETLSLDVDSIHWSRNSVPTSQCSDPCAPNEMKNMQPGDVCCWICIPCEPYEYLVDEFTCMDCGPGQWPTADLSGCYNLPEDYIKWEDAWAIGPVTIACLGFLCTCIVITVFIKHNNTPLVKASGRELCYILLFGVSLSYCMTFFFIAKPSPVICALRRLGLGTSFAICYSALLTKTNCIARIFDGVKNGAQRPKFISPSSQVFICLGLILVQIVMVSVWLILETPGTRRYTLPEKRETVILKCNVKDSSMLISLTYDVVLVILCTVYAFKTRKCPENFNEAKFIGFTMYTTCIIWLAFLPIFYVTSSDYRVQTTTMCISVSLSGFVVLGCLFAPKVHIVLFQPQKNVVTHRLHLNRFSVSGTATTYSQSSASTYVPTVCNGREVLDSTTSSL
Outline: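 HEK293-GIRK cells expressing rat mGlu2, 3, 4, 6, 7 or 8, 15000 cells/well. Vehicle or 10 µM compound added, then 140 s later a glutamate CRC (L-AP4 for mGlu7) in thallium buffer (12 mM thallium sulfate, 10 mM HEPES). Thallium flux through GIRK read by fluorescence.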

Compound: CN1CCc2nc(COc3cccc(F)c3)ccc2C1=O
- Activity [1]: < 10%

Compound: CN1CCc2nc(OCc3cccc(F)c3)ccc2C1=O
- Activity [1]: < 10%

Compound: O=C1c2ccc(OCc3ccccc3)nc2CCN1Cc1ccccc1
- %max [1]: 23%
- EC50 ([2]; read-out: EC50): 2760 nM

Compound: O=C(c1ccc(F)cc1)N1CCc2ncc(COc3cccc(F)c3)cc2C1
- %max [1]: 69%
- EC50 ([2]; read-out: EC50): 1090 nM

Compound: CC(C)CN1CCc2nc(COc3cccc(F)c3)ccc2C1=O
- %max [1]: 38%
- EC50 ([2]; read-out: EC50): 1150 nM

Compound: O=C1NCCc2nc(OCc3cccnc3)ccc21
- Activity [1]: < 10%

Compound: O=C1NCCc2nc(OCc3cccc(Cl)c3)ccc21
- %max [1]: 43%
- EC50 ([2]; read-out: EC50): 62 nM

Compound: CN1CCc2cc(COc3ccccc3)ncc2C1=O
- Activity [1]: < 10%

Compound: O=C1NCCc2cc(COc3ccccc3)ncc21
- Activity [1]: < 10%

Compound: O=C(c1ccc(F)cc1)N1CCc2ncc(COc3ccc(F)cc3)cc2C1
- %max [1]: 53%
- EC50 ([2]; read-out: EC50): 1770 nM

Compound: O=C1c2ccc(COc3ccccc3)nc2CCN1c1ccc(F)cc1
- %max [1]: 68%
- Fu (Plasma [3]): 0.021
- fraction unbound [4]: 0.036
- EC50 ([2]; read-out: EC50): 198 nM

Compound: O=C1c2ccc(COc3cccc(F)c3)nc2CCN1c1ccc(F)cn1
- %max [1]: 59%
- EC50 ([2]; read-out: EC50): 595 nM

Compound: O=C1NCCc2nc(OCc3ccc(Cl)cc3)ccc21
- Activity [1]: < 10%

Compound: O=C1NCCc2nc(OCc3ccccc3)ccc21
- %max [1]: 54%
- EC50 ([2]; read-out: EC50): 1030 nM
- EC50 ([2]; read-out: pEC50 (converted)): 1050 nM

Compound: O=C1c2cnc(COc3ccccc3)cc2CCN1c1ccc(F)cc1
- %max [1]: 30%
- EC50 ([2]; read-out: EC50): 403 nM

Compound: O=C1c2ccc(OCc3ccccc3)nc2CCN1Cc1ccccn1
- Activity [1]: < 10%

Compound: O=C(c1ccc(F)cc1)N1CCc2ncc(OCc3ccccc3)cc2C1
- IC50 [5]: 7810 nM
- Emin [6]: 53%

Compound: CN1CCc2cc(COc3ccccc3)cnc2C1=O
- Activity [1]: < 10%

Compound: O=C1c2ncc(COc3ccccc3)cc2CCN1c1ccc(F)cc1
- %max [1]: 81%
- Fu (Plasma [3]): 0.096
- Fu (Plasma [7]): 0.11
- fold change (FC) [8]: 0.3
- EC50 ([2]; read-out: EC50): 538 nM

Compound: CCCCOc1ccc2c(n1)CCN(c1ccc(F)cc1F)C2=O
- Activity [1]: < 10%

Compound: O=C(c1ccccc1)N1CCc2ncc(OCc3ccccc3)cc2C1
- Activity [1]: < 10%

Compound: O=C1NCCc2nc(OCc3ccccc3Cl)ccc21
- Activity [1]: < 10%

Compound: O=C1NCCc2nc(OCc3ccccc3F)ccc21
- %max [1]: 68%
- EC50 ([2]; read-out: EC50): 1170 nM

Compound: C[C@@H](N1CCc2cc(COc3ccccc3)cnc2C1=O)C(C)(C)C
- Activity [1]: < 10%

Compound: O=C1NCCc2cc(COc3ccccc3)cnc21
- Activity [1]: < 10%

Compound: O=C1c2ccc(COc3cccc(F)c3)nc2CCN1c1ccc(F)cc1
- %max [1]: 72%
- Fu (Plasma [3]): 0.014
- Fu (Plasma [7]): 0.029
- fold change (FC) [8]: 0.2
- EC50 ([2]; read-out: EC50): 97 nM

Compound: O=C1NCCc2nc(OCc3ccccn3)ccc21
- Activity [1]: < 10%

Compound: CCCCOc1ccc2c(n1)CCNC2=O
- Activity [1]: < 10%

Compound: O=C1NCCc2nc(COc3cccc(F)c3)ccc21
- %max [1]: 34%
- EC50 ([2]; read-out: EC50): > 10000 nM

Compound: CC(C)CN1CCc2nc(OCc3cccc(F)c3)ccc2C1=O
- Activity [1]: < 10%

Compound: O=C1c2ccc(COc3cccc(F)c3)nc2CCN1Cc1ccccc1
- %max [1]: 38%
- EC50 ([2]; read-out: EC50): > 10000 nM

Compound: O=C(c1cccc(F)c1)N1CCc2ncc(OCc3cccc(F)c3)cc2C1
- %max [1]: 30%
- EC50 ([2]; read-out: EC50): 1630 nM

Compound: O=C1NCCc2nc(COc3ccccc3)ccc21
- %max [1]: 43%
- EC50 ([2]; read-out: EC50): > 10000 nM

Compound: O=C1c2ccc(OCc3cccc(F)c3)nc2CCN1c1ccc(F)cn1
- %max [1]: 50%
- Fu (Plasma [3]): 0.01
- Fu (Plasma [7]): 0.025
- EC50 ([2]; read-out: EC50): 212 nM

Compound: CC1(CN2CCc3nc(OCc4cccc(F)c4)ccc3C2=O)COC1
- %max [1]: 39%
- EC50 ([2]; read-out: EC50): 2470 nM

Compound: O=C(c1ccc(F)cc1)N1CCc2ncc(COc3ccccc3)cc2C1
- %max [1]: 69%
- EC50 ([2]; read-out: EC50): 640 nM

Compound: CC(N1CCc2cc(COc3ccccc3)ncc2C1=O)C(C)(C)C (stereo not drawn)
- Activity [1]: < 10%

Compound: O=C(C1CC1)N1CCc2ncc(OCc3cccc(F)c3)cc2C1
- Activity [1]: < 10%

Compound: O=C1c2ccc(OCc3cccc(F)c3)nc2CCN1CC1CC1
- Activity [1]: < 10%

Compound: O=C1c2ccc(COc3cccc(F)c3)nc2CCN1CC1CC1
- %max [1]: 33%
- EC50 ([2]; read-out: EC50): > 10000 nM

Compound: O=C1c2ccc(OCc3cccc(F)c3)nc2CCN1CC1CCC1
- %max [1]: 36%
- EC50 ([2]; read-out: EC50): 444 nM

Compound: O=C1c2ccc(OCc3cccc(F)c3)nc2CCN1Cc1ccccc1
- %max [1]: 36%
- EC50 ([2]; read-out: EC50): 3170 nM

Compound: O=C1c2ccc(OCc3cccc(F)c3)nc2CCN1c1ccc(F)cc1
- %max [1]: 38%
- EC50 ([2]; read-out: EC50): 118 nM
